The text below walks through data of ChEMBL document CHEMBL1287725, “N-(8-(3-ethynylphenoxy)octyl-1-deoxynojirimycin suppresses growth and migration of human lung cancer cells” (Bioorg Med Chem Lett, 2010).

Activity calls are given as the source filed them. No cut-off for these calls is given here.

For test [1], the system named is A549. The test is described as follows: Antiproliferative activity against human A549 cells after 72 hrs by MTT assay. The class given is functional, cell-based. Particulars: A549, 72 h. Put shortly: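 A549 cells (2.5 x 10^3/well) in F12K with 10% FBS, seeded overnight, then exposed to a range of doses for 72 h. MTT was added to a final 0.5 mg/ml for 3 h. Formazan was dissolved in DMSO and absorbance read. Triplicates, three experiments; IC50 given as mean of three experiments.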

Test [2] deals with A549. The test can be described thus: Inhibition of human A549 cell migration at 100 uM after 24 hrs by wound-healing assay. In kind it is functional, cell-based. Put shortly: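 Confluent A549 monolayers (3 x 10^4 cells seeded overnight, F12K/10% FBS) were scratched with a 200 µl pipette tip and washed. They were incubated at 37 °C in 10% FBS F12K with or without compound, and migration into the wound was photographed at 0 and 24 h.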

Test [3] relates to A549. The test can be described thus: Effect on surface oligosaccharide expression in human A549 cells assessed as inhibition of binding of L-PHA-[…] to cell surface at 50 uM after 24 hrs by flow cytometry. In kind it is functional, cell-based.
The test system of test [4] is A549. The test can be described thus: Cell cycle arrest in human A549 cells assessed as accumulation at G1 phase at 50 uM after 24 hrs using propidium iodide staining by flow cytometry relative to control. The class given is functional. The essentials: (§1)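 A549 cells were seeded overnight in F12K/10% FBS, then treated 24 h. They were harvested with trypsin-EDTA, fixed in 70% ethanol at −20 °C for at least 2 h, and treated with RNase A 200 µg/ml at 25 °C for 30 min. Staining was with propidium iodide 50 µg/ml for 30 min at 4 °C. 10,000 nuclei per sample were scored by flow cytometry for G1, S and G2/M percentages. Triplicate, repeated three times.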
On the technique in general: A flow cytometer gives signals particle by particle.

The test system of test [5] is A549. The test is described as follows: Cell cycle arrest in human A549 cells assessed as accumulation at G2/M phase at 50 uM after 24 hrs using propidium iodide staining by flow cytometry relative to control. In kind it is functional. The essentials:
as §1

For test [6], the system named is A549. The test is described as follows: Cell cycle arrest in human A549 cells assessed as accumulation at S phase at 50 uM after 24 hrs using propidium iodide staining by flow cytometry relative to control. The class given is functional. The essentials:
as §1

For test [7], the system named is A549. The test can be described thus: Induction of apoptosis in human A549 cells at 50 uM after 24 to 72 hrs using annexin V and propidium iodide staining by flow cytometry. In kind it is functional, cell-based. The essentials: (§2)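 A549 cells were seeded and, the next day, treated in complete medium at 0, 50 or 100 µM for 24, 48 and 72 h. Cells were collected and washed twice with DPBS, then stained with an annexin V-FITC/propidium iodide kit. Annexin V-positive cells were quantified by flow cytometry. Triplicate, repeated three times.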

In test [8] the test system is A549. The test is described as follows: Induction of apoptosis in human A549 cells at 100 uM after 24 to 72 hrs using annexin V and propidium iodide staining by flow cytometry. In kind it is functional, cell-based. The essentials: as §2
The test system of test [9] is A549. The test is described as follows: Induction of apoptosis in human A549 cells assessed as increased mitochondrial membrane depolarization at 100 uM after 48 hrs using JC-1 dye by flow cytometry. The class given is functional, cell-based. The essentials:
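After 48 h exposure, A549 cells were harvested and stained with JC-1. The red-to-green fluorescence shift (green/red ratio) was measured by flow cytometry as mitochondrial depolarisation. Mean ± SD, n=3.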

Test [10] deals with A549. The test is described as follows: Inhibition of human A549 cell migration assessed as prevention of actin stress fibre formation at 100 uM after 24 hrs by TRITC-phalloidin staining. The class given is functional, cell-based. The essentials: (§3)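 A549 cells on glass coverslips were seeded overnight, then exposed 24 h. They were fixed with 4% paraformaldehyde, permeabilised with 0.1% Triton X-100, blocked with 1% BSA, and stained 60 min with TRITC-phalloidin for F-actin. Stress fibres were examined by confocal microscopy (100x oil). Repeated three times.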

Test [11] has as its system A549. The test is described as follows: Inhibition of human A549 cell migration assessed as disruption of actin assembly at 100 uM after 24 hrs by TRITC-phalloidin staining. The class given is functional, cell-based. The essentials: as §3
The subject of test [12] is A549. The test can be described thus: Cell cycle arrest in human A549 cells assessed as accumulation at G1 phase at 100 uM after 24 hrs using propidium iodide staining by flow cytometry relative to control. In kind it is functional. Put shortly: as §1
Test [13] concerns A549. The test is described as follows: Cell cycle arrest in human A549 cells assessed as accumulation at G2/M phase at 100 uM after 24 hrs using propidium iodide staining by flow cytometry relative to control. In kind it is functional. The essentials:
as §1

The test system of test [14] is A549. The test can be described thus: Cell cycle arrest in human A549 cells assessed as accumulation at S phase at 100 uM after 24 hrs using propidium iodide staining by flow cytometry relative to control. In kind it is functional. The essentials: as §1

In general, IC50 refers to the point on the concentration scale where inhibition reaches its midpoint. Read a low IC50 as greater potency in that assay.

As for `C#Cc1cccc(OC)c1`, the IC50 in the test with A549 [1] is more than 1000 µM. For the same compound, the inhibition result in the test with A549 [2] was “inactive”.
Turning to `OC[C@H]1NC[C@H](O)[C@@H](O)[C@@H]1O` [DUVOGLUSTAT], in the test on A549 [3], the inhibition entry is “Active”. Also, the IC50 in the test with A549 [1] is more than 1000 µM. In addition, the inhibition entry in the test with A549 [2] was “inactive”.
Turning to `C#Cc1cccc(OCCCCCCCCN2C[C@H](O)[C@@H](O)[C@H](O)[C@H]2CO)c1`, the inhibition entry in the test with A549 [3], in the test on A549 [2], with A549 [10] and with A549 [11] was “Active” each time. Also, the IC50 with A549 [1] amounted to 51.2 µM. Also, the Activity in the test on A549 [4] was found to be 77.69%; with A549 [5], 9.97%; in the test on A549 [6], 13.93%; in the test on A549 [12], 89.1%; in the test on A549 [13], 5.44%; with A549 [14], 4.85%. The result in the test on A549 [7], in the test on A549 [8] and in the test on A549 [9] was Active.
